In ChEMBL document CHEMBL1138476 (J Med Chem, 2009):
pIC50: −log10 of the molar value. In brackets after ≈: the same amount, converted by molar mass. Activity calls are given as the source filed them. No cut-off for these calls is given here.

Tests used:
Rattus norvegicus [1] = assay: Effect on gastrointestinal motility in fasted Sprague-Dawley rat assessed as distance of charcoal moved from stomach to cecum at 0.3 mg/kg, ip (RVb= 38.4+/-3.8 %); type: functional, Caecum; conditions: route intraperitoneal
[2] = biological target: T1, Corticotropin-releasing factor receptor 1 (Rattus norvegicus, UniProt P35353); assay: Displacement of [125I]Tyro-rat/human CRF from CRF1 receptor in rat cortical membrane by gamma counting; type: cell membranes
T1 sequence (P35353 whole entry): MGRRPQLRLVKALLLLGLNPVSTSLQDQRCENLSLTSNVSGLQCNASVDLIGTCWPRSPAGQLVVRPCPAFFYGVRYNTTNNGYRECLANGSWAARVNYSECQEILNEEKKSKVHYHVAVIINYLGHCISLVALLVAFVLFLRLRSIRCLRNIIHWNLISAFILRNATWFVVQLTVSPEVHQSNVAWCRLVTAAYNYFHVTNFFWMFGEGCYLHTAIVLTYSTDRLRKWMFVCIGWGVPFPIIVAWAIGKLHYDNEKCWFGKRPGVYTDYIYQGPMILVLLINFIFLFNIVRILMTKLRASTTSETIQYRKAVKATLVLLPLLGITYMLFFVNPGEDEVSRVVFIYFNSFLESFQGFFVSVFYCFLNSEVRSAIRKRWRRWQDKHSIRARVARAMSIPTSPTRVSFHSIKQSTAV
Procedure, shortened: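 Binding to CRF receptors in rat cortical homogenate.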

Rattus norvegicus [3] = assay: Anxiolytic activity in rat assessed as decrease in latency to exit dark chamber at 10 mg/kg, po by defensive withdrawal test relative to untreated control; type: functional; parameters: scale not given: the % may be the effect or the level left
Procedure, shortened: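 Rat defensive withdrawal: latency to leave the dark chamber and explore the open field, maximum 900 s. Dosed orally in 0.25% Methocel 60 min before testing; n = 8 per dose, mean ± SEM. Analysed by Kruskal–Wallis followed by Mann–Whitney U against vehicle.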

[4] = Aqueous solubility at pH 7.4; type: physicochemical; conditions: aqueous medium
Procedure, shortened: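 Solubility measured in water at pH 7.4.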

[5] = Lipophilicity log P of the compound; type: physicochemical; conditions: octanol/water
[6] = Solubility in dilute HCl at pH 2.3; type: physicochemical
[7] = Aqueous solubility at pH 7; type: physicochemical; conditions: aqueous medium
Rattus norvegicus [8] = assay: Anxiolytic activity in rat assessed as increase in time spent on open arm at 18 mg/kg, po by elevated plus-maze test; type: functional, organism-based; parameters: dose 18 mg/kg
Procedure, shortened: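 Rat elevated plus maze: percent of test time spent in the open arms. Oral dosing in 0.25% Methocel 60 min before testing; n = 12 per dose, mean ± SEM. Analysed by ANOVA followed by Fisher's LSD comparisons against vehicle.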

Rattus norvegicus [9] = assay: Toxicity in rat assessed as time spent on rotarod at 30 mg/kg, po after 1 hr by rotarod test; type: organism-based; parameters: dose 30 mg/kg, route oral; conditions: in vivo
Procedure, shortened: (§1)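 Rats, n = 8 per dose, dosed po in 0.25% Methocel 1 h before testing, at 0, 1.0, 3.0, 10, 30 and 100 mg/kg. Read-out is time on rotorod (s), mean ± SEM, compared with the vehicle (zero-dose) group.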

Rattus norvegicus [10] = assay: Toxicity in rat assessed as total distance traveled at 10 mg/kg, po after 1 hr by spontaneous locomotor test; type: functional
Procedure, shortened: (§2)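 Rat spontaneous locomotor activity test with oral dosing in 0.25% Methocel 1 h before testing, at doses up to 100 mg/kg. Values are mean ± SEM, with N rats per group, compared with the vehicle (zero-dose) group.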

Rattus norvegicus [11] = assay: Toxicity in rat assessed as time spent on rotarod at 10 mg/kg, po after 1 hr by rotarod test; type: organism-based; parameters: dose 10 mg/kg, route oral; conditions: in vivo; procedure, shortened: as §1
Rattus norvegicus [12] = assay: Toxicity in rat assessed as total distance traveled at 30 mg/kg, po after 1 hr by spontaneous locomotor test; type: functional; procedure, shortened: as §2
Rattus norvegicus [13] = assay: Toxicity in rat assessed as total distance traveled at 100 mg/kg, po after 1 hr by spontaneous locomotor test; type: organism-based; parameters: dose 100 mg/kg, route oral; conditions: in vivo; procedure, shortened: as §2
Rattus norvegicus [14] = assay: Toxicity in rat assessed as time spent on rotarod at 3 mg/kg, po after 1 hr by rotarod test; type: organism-based; parameters: dose 3 mg/kg, route oral; conditions: in vivo; procedure, shortened: as §1
Rattus norvegicus [15] = assay: Toxicity in rat assessed as total distance traveled at 3 mg/kg, po after 1 hr by spontaneous locomotor test; type: organism-based; parameters: dose 3 mg/kg, route oral; conditions: in vivo; procedure, shortened: as §2
[16] = Oral bioavailability in rat at 5 mg/kg; type: ADME, organism-based; conditions: in vivo
Procedure, shortened: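 Rats (n = 3) were dosed at 1 mg/kg iv in 10% DMAC, 70% propylene glycol and deionized water, and at 5 mg/kg po in 0.5% methylcellulose.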

[17] = Volume of distribution at steady state in rat at 1 mg/kg, iv and 5 mg/kg, po; type: ADME, organism-based; conditions: in vivo, read-out: Vdss
Procedure, shortened: (§3)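 Rats (n = 3) dosed iv at 1 mg/kg in 10% DMAC, 70% propylene glycol and deionized water, and orally at 5 mg/kg in 0.5% methylcellulose.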

[18] = Volume of distribution at steady state in chimpanzee at 0.5 mg/kg, iv; type: ADME, organism-based, Pan troglodytes; parameters: dose 0.5 mg/kg, route intravenous; conditions: in vivo, read-out: Vdss
Procedure, shortened: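 Single chimpanzee given 0.5 mg/kg iv over 10 min (0.2 mL/kg) in 10% DMAC, 70% propylene glycol and deionized water. EDTA blood taken predose, at 6, 15 and 30 min, and at 2 to 96 h.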

[19] = Clearance in rat at 1 mg/kg, iv and 5 mg/kg, po; type: ADME, organism-based; conditions: in vivo
Procedure, shortened: (§4)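 Rats (n = 3) received 1 mg/kg iv in 10% DMAC, 70% propylene glycol and deionized water, or 5 mg/kg orally in 0.5% methylcellulose.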

[20] = Cmax in Beagle dog at 1 mg/kg, po by cassette dosing; type: ADME, organism-based, Canis lupus familiaris; parameters: dose 1 mg/kg, route oral; conditions: in vivo
[21] = Oral bioavailability in chimpanzee at 1 mg/kg; type: ADME, organism-based, Pan troglodytes; conditions: in vivo
Procedure, shortened: (§5)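 Two alert chimpanzees were given 1 mg/kg po as a 1 mg/mL suspension in 50:50 (v/v) 0.5% methylcellulose and Tang orange juice containing 1% Tween-80. EDTA blood was taken predose and at 2–96 h. Bioavailability was calculated against a 0.5 mg/kg iv dose given to one animal.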

[22] = Clearance in chimpanzee at 0.5 mg/kg, iv; type: ADME, organism-based, Pan troglodytes; parameters: dose 0.5 mg/kg, route intravenous; conditions: in vivo
Procedure, shortened: (§6)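 Chimpanzee PK. Oral: 1 mg/kg in two alert animals, given as a 1 mg/mL suspension in 50–50 (v/v) 0.5% methylcellulose/Tang orange juice with 1% Tween-80. IV: 0.5 mg/kg in one animal in 10% DMAC, 70% propylene glycol and deionized water, infused over 10 min (0.2 mL/kg). EDTA blood was taken predose and at 2–96 h; iv sampling added 6, 15 and 30 min.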

[23] = Cmax in rat at 5 mg/kg, po; type: ADME, organism-based; parameters: dose 5 mg/kg, route oral; conditions: in vivo; procedure, shortened: as §4
[24] = Half life in Beagle dog by discrete dosing; type: ADME, organism-based, Canis lupus familiaris; conditions: in vivo
[25] = biological target: T1, Corticotropin-releasing factor receptor 1; assay: Agonist activity at CRF1 receptor in rat pituitary cells
[26] = AUC in Beagle dog at 1 mg/kg, po by cassette dosing; type: ADME, organism-based, Canis lupus familiaris; parameters: dose 1 mg/kg, route oral; conditions: plasma
[27] = Half life in Beagle dog at 1 mg/kg, po by cassette dosing; type: ADME, organism-based, Canis lupus familiaris; parameters: dose 1 mg/kg, route oral; conditions: in vivo
[28] = Elimination half life in chimpanzee at 0.5 mg/kg, iv; type: ADME, organism-based, Pan troglodytes; parameters: dose 0.5 mg/kg, route intravenous; conditions: in vivo, read-out: beta t1/2 (converted)
Procedure, shortened: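 One chimpanzee received 0.5 mg/kg iv over 10 min (0.2 mL/kg) in 10% DMAC, 70% propylene glycol and deionized water. Blood was drawn into EDTA predose and at 6, 15, 30 min and 2, 4, 6, 9, 12, 24, 36, 48, 72 and 96 h.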

[29] = Cmax in chimpanzee at 1 mg/kg, po; type: ADME, organism-based, Pan troglodytes; parameters: dose 1 mg/kg, route oral; conditions: in vivo; procedure, shortened: as §6
[30] = AUC (0 to infinity) in chimpanzee at 0.5 mg/kg, iv; type: ADME, organism-based, Pan troglodytes; parameters: time infinity, dose 0.5 mg/kg, route intravenous; conditions: plasma; procedure, shortened: as §6
[31] = AUC (0 to infinity) in chimpanzee at 1 mg/kg, po; type: ADME, organism-based, Pan troglodytes; parameters: time infinity, dose 1 mg/kg, route oral; conditions: plasma; procedure, shortened: as §6
[32] = Elimination half life in chimpanzee at 1 mg/kg, po; type: ADME, organism-based, Pan troglodytes; parameters: dose 1 mg/kg, route oral; conditions: in vivo, read-out: beta t1/2 (converted); procedure, shortened: as §5
[33] = Tmax in rat at 5 mg/kg, po; type: ADME, organism-based; parameters: dose 5 mg/kg, route oral; conditions: in vivo; procedure, shortened: as §3

SMILES: C[N+](C)(C)CCOC(N)=O.[Cl-] [CARBACHOL]
- Activity (Rattus norvegicus [1]): 55.8%

SMILES: CCCN(CCC)c1nc(C)nc2c(-c3c(C)cc(N(C)C)nc3C)c(C)nn12
- pIC50 [2]: 7.83

SMILES: COCCNc1nc(C)nc2c(-c3c(C)cc(N(C)C)nc3C)c(C)nn12
- pIC50 [2]: < 5.00

SMILES: CCC[C@H](C)Nc1nc(C)nc2c(-c3ccc(OC)nc3C)c(C)nn12
- pIC50 [2]: 8.35

SMILES: CCCCN(CC)c1nc(C)nc2c(-c3c(C)cc(N(C)C)nc3C)c(C)nn12
- pIC50 [2]: 7.48

SMILES: CCC(CC)Nc1nc(C)nc2c(-c3cnc(OC)cc3C)c(C)nn12
- pIC50 [2]: 8.52

SMILES: CCC(CC)Nc1nc(C)nc2c(-c3cnc(N(C)C)cc3C)c(C)nn12
- pIC50 [2]: 7.61

SMILES: COCC(COC)Nc1nc(C)nc2c(-c3ccc(Cl)cc3Cl)c(C)nn12
- Activity (Rattus norvegicus [3]): 72%
- solubility [4]: < 1 µg/mL
- logP [5]: 4.97
- solubility [6]: 230 µg/mL (≈ 561 µM)
- solubility [7]: < 1 µg/mL
- Activity (Rattus norvegicus [8]): Active

SMILES: CCCCN(CC)c1nc(C)nc2c(-c3ccc(OC)nc3C)c(C)nn12
- pIC50 [2]: 8.31

SMILES: CCN(CC)c1nc(C)nc2c(-c3cnc(OC)cc3C)c(C)nn12
- pIC50 [2]: 7.84

SMILES: COCCN(CCOC)c1nc(C)nc2c(-c3c(C)cc(N(C)C)nc3C)c(C)nn12
- pIC50 [2]: 6.88

SMILES: CCN(CC)c1nc(C)nc2c(-c3ccc(OC)nc3C)c(C)nn12
- pIC50 [2]: 7.92

SMILES: CCCN(CCC)c1nc(C)nc2c(-c3ccc(OC)nc3C)c(C)nn12
- pIC50 [2]: 8.24

SMILES: CNC1=Nc2ccc(Cl)cc2C(c2ccccc2)=[N+]([O-])C1 [CHLORDIAZEPOXIDE]
- Time (Rattus norvegicus [9]): 114 s
- Activity (Rattus norvegicus [10]): 3981 cm
- Time (Rattus norvegicus [11]): 128 s
- Activity (Rattus norvegicus [12]): 2162 cm
- Activity (Rattus norvegicus [13]): 1062 cm
- Time (Rattus norvegicus [14]): 227 s
- Activity (Rattus norvegicus [15]): 4624 cm

SMILES: CCCCN(CC)c1nc(C)nc2c1c(C)cn2-c1c(C)cc(C)cc1C.Cl
- logP [5]: > 5
- solubility [7]: < 1 µg/mL

SMILES: COCCN(CCOC)c1nc(C)nc2c(-c3ccc(OC)cc3C)c(C)nn12.O=S(=O)(O)c1ccccc1
- bioavailability [16]: 51%
- Vd [17]: 14.6 L/kg
- solubility [4]: < 1 µg/mL
- Vd [18]: 9.52 L/kg
- clearance [19]: 20 mL/min/kg
- logP [5]: 4.76
- Cmax [20]: 369 nM
- bioavailability [21]: 5.2%
- clearance [22]: 10.2 mL/min/kg
- Cmax [23]: 851 nM
- solubility [6]: 2500 µg/mL
- half-life [24]: 27 h
- pIC50 [25]: 7.14
- AUC [26]: 1.66 µM·h
- half-life [27]: 10.1 h
- half-life [28]: 20.2 h
- Cmax [29]: 27 nM
- AUC(0-inf) [30]: 2.04 µM·h
- AUC(0-inf) [31]: 0.212 µM·h
- half-life [32]: 16.5 h
- Tmax [33]: 0.5 h

SMILES: COCCN(CCOC)c1nc(C)nc2c(-c3cnc(OC)cc3C)c(C)nn12
- pIC50 [2]: 7.62

SMILES: CCC(CC)Nc1nc(C)nc2c(-c3c(C)cc(N(C)C)nc3C)c(C)nn12
- pIC50 [2]: 7.59
